Measured values published in ChEMBL document CHEMBL1137540, “Synthesis and in vitro evaluation of leishmanicidal and trypanocidal activities of N-quinolin-8-yl-arylsulfonamides” (Bioorg Med Chem, 2007).

Columns and labels:
Leishmania amazonensis [1] = experiment: Reduction of Leishmania amazonensis 575 amastigotes infection in mouse peritoneal macrophage at 10 uM after 48 hrs; type: functional; parameters: scale not given: the % may be the effect or the level left
How it was run: (§1)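 Peritoneal macrophages from female albino Swiss mice were grown on glass slides in DMEM with 20% heat-inactivated FBS at 37 °C, 5% CO2. Cells were infected with L. amazonensis promastigotes at 1:10 cell:parasite for 4 h, then treated for 48 h. Slides were methanol-fixed and Giemsa-stained, and 500 random cells were scored for infection rate. Values are the mean of two experiments.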

Leishmania amazonensis [2] = experiment: Antiprotozoal activity against Leishmania amazonensis 575 in vero cells; type: functional, organism-based; details: promastigotes, in the assay text read “promastigotes” for “in vero cells”
How it was run: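 Axenic growth assay: L. amazonensis 575 promastigotes were grown in Schneider's medium with 5% heat-inactivated FBS, and T. cruzi Y epimastigotes in LIT medium with 10% FBS. Parasites at 1 × 10^6 cells/ml were exposed to 0.2–100 µM for 72 h at 28 °C. Survivors were counted in a Neubauer chamber. Three experiments were run in triplicate, and IC50 was derived by linear regression.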

Leishmania chagasi = experiment: Antiprotozoal activity against Leishmania chagasi PP75 in vero cells; type: functional, organism-based
[3] = Cytotoxicity against Vero cells by MTT assay; type: cell-based; details: African green monkey
How it was run: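 Vero cells were exposed to compounds for 72 h at 37 °C, then incubated with MTT for 4 h. Formazan was dissolved in DMSO and read at 540 nm. CC50 was derived by linear regression, with ANOVA and Dunnett's test.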

Trypanosoma cruzi [4] = experiment: Antiprotozoal activity against Trypanosoma cruzi Y in vero cells; type: functional, organism-based
Leishmania amazonensis [5] = experiment: Reduction of Leishmania amazonensis 575 infection in mouse peritoneal macrophage at 5 uM after 48 hrs; type: functional; parameters: scale not given: the % may be the effect or the level left; how it was run: as §1
Leishmania amazonensis [6] = experiment: Reduction of Leishmania amazonensis 575 infection in mouse peritoneal macrophage at 1 uM after 48 hrs; type: functional; parameters: scale not given: the % may be the effect or the level left; how it was run: as §1
Leishmania amazonensis [7] = experiment: Reduction of Leishmania amazonensis 575 infection in mouse peritoneal macrophage at 25 uM after 48 hrs; type: functional; parameters: scale not given: the % may be the effect or the level left; how it was run: as §1
Trypanosoma cruzi [8] = experiment: Reduction of Trypanosoma cruzi Y amastigotes infection in Vero cells at 25 uM after 48 hrs; type: functional; parameters: scale not given: the % may be the effect or the level left
How it was run: (§2)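 Vero cells on glass slides in DMEM with 5% FBS at 37 °C, 5% CO2 were infected with culture-derived trypomastigotes at 1:10 cell:parasite for 6 h. Non-adherent parasites were washed off, and cells were treated for 48 h. Slides were methanol-fixed and Giemsa-stained, and 500 random cells were examined at 1000× for infection rate. Values are the mean of two experiments.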

Trypanosoma cruzi [9] = experiment: Reduction of Trypanosoma cruzi Y amastigotes infection in Vero cells at 1 uM after 48 hrs; type: functional; parameters: scale not given: the % may be the effect or the level left; how it was run: as §2
Trypanosoma cruzi [10] = experiment: Reduction of Trypanosoma cruzi Y amastigotes infection in Vero cells at 5 uM after 48 hrs; type: functional; parameters: scale not given: the % may be the effect or the level left; how it was run: as §2

SMILES | IC50 (Leishmania amazonensis [2]) | IC50 (Leishmania chagasi) | IC50 (Trypanosoma cruzi [4]) | Activity (Leishmania amazonensis [1]) | CC50 [3] | Activity (Leishmania amazonensis [5]) | Activity (Leishmania amazonensis [6]) | Activity (Leishmania amazonensis [7]) | Activity (Trypanosoma cruzi [8]) | Activity (Trypanosoma cruzi [9]) | Activity (Trypanosoma cruzi [10])
CC(C)c1cc(C(C)C)c(S(=O)(=O)Nc2cccc3cccnc23)c(C(C)C)c1 | > 100 µM | > 100 µM | > 100 µM |  |  |  |  |  |  |  | 
CCCc1ccc(S(=O)(=O)Nc2cc(OC)cc3ccc(C)nc23)cc1 | > 100 µM | > 100 µM | > 100 µM |  |  |  |  |  |  |  | 
O=S(=O)(Nc1cccc2cccnc12)c1ccc(F)cc1 | > 100 µM | > 100 µM | > 100 µM |  |  |  |  |  |  |  | 
CCCc1ccc(S(=O)(=O)Nc2c(Br)cc(Br)c3cccnc23)cc1 | > 100 µM | > 100 µM | > 100 µM |  |  |  |  |  |  |  | 
O=[N+]([O-])c1ccc(S(=O)(=O)Nc2cccc3cccnc23)cc1 | > 100 µM | > 100 µM | > 100 µM |  |  |  |  |  |  |  | 
O=C(Cn1ccnc1[N+](=O)[O-])NCc1ccccc1 [BENZNIDAZOLE] |  |  | 14.6 µM |  | > 1000 µM |  |  |  | 92% |  | 

Continued, in another order:

IC50 (Leishmania amazonensis [2]) | IC50 (Leishmania chagasi) | IC50 (Trypanosoma cruzi [4]) | SMILES | Activity (Leishmania amazonensis [1]) | CC50 [3] | Activity (Leishmania amazonensis [5]) | Activity (Leishmania amazonensis [6]) | Activity (Leishmania amazonensis [7]) | Activity (Trypanosoma cruzi [8]) | Activity (Trypanosoma cruzi [9]) | Activity (Trypanosoma cruzi [10])
0.31 µM | 0.25 µM |  | C[C@@H]1[C@H](O)[C@@H](C)/C=C/C=C/C=C/C=C/C=C/C=C/C=C/[C@H](O[C@@H]2O[C@H](C)[C@@H](O)[C@H](N)[C@@H]2O)C[C@@H]2O[C@](O)(C[C@@H](O)C[C@@H](O)[C@H](O)CC[C@@H](O)C[C@@H](O)CC(=O)O[C@H]1C)C[C@H](O)[C@H]2C(=O)O [AMPHOTERICIN B] | 97% | 98.4 µM |  |  |  |  |  | 
2.12 µM | 0.45 µM | > 100 µM | O=S(=O)(Nc1cccc2cccnc12)c1cc(F)cc(F)c1 |  | 66.3 µM |  |  |  |  |  | 
4.94 µM | 2.99 µM | > 100 µM | O=S(=O)(Nc1cccc2cccnc12)c1ccc(Br)cc1 |  | 88.7 µM |  |  |  |  |  | 
2.85 µM | 0.53 µM | > 100 µM | O=S(=O)(Nc1cccc2cccnc12)c1cc(Br)c(Br)s1 |  | 68.7 µM |  |  |  |  |  | 
6.27 µM | 2.18 µM | > 100 µM | O=S(=O)(Nc1cccc2cccnc12)c1ccc(-c2ccccc2)cc1 |  | 245 µM | 72.3% | 60% | 82.1% |  |  | 
2.25 µM | 0.56 µM | 31.8 µM | O=S(=O)(Nc1cccc2cccnc12)c1cnc(Cl)c(Br)c1 |  | 67.4 µM | 67.1% | 52% | 84.8% | 96.4% | 78.6% | 85.2%
7.18 µM | 3.53 µM | > 100 µM | CN(C)c1cccc2c(S(=O)(=O)Nc3cccc4cccnc34)cccc12 |  | 84.2 µM | 48.2% | 25.7% | Toxic |  |  | 
14.5 µM | 14 µM | > 100 µM | CCCc1ccc(S(=O)(=O)Nc2cccc3cccnc23)cc1 |  | 64.4 µM | 52.2% | 18.7% | 63.7% |  |  | 
